The source of these data is PubChem BioAssay.

Calls of active or inactive are those of the source.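 The calls were made as follows, unless noted: active = visually confirmed hit in the image check and inhibition above 20%; inconclusive = visually confirmed hit but inhibition not above 20%; inactive = no visual hit in the image check.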

Experiment [1] is described as follows: inhibitors of TNFa-induced NFkB p65 translocation, primary screen, imaging, HUVEC, MLSMR starter and 10KST1 sets (AID 438;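 active = inhibition above 20% together with a positive visual image hit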;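 also: compound added about 3h40 before a 20 min TNFalpha stimulation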;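 as to inhibition: signal is the nuclear over cytoplasmic p65 intensity ratio per well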). As to conditions: HUVEC TNFa-induced p65 nuclear translocation; cell count: measured here: nuclei count (cytotoxicity indicator), at 2.08 µM; inhibition: at 2 µM, stronger effect = higher value, 0% TNFa-plus-vehicle, 100% no-TNFa wells.
The nature of experiment [2]: endothelial E-selectin expression blockers – imaging, HUVEC, immunofluorescence, MLSMR starter and 10KST1 sets, primary screen (AID 487).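 As to inhibition: signal is fraction of cell area covered by stained E-selectin grains.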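 As to nuclei count: 100% = median nuclei count of all wells on the same plate.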 As to conditions: HUVEC TNFalpha-induced E-selectin immunofluorescence imaging, at 2 µM; inhibition: stronger effect = higher value; nuclei count: measured here: cell number, toxicity.
A short description of experiment [3]: Primary imaging screen for DUSP6 inhibitors that restore phospho-Erk in transfected HeLa cells, chemical complementation (AID 609;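 active = compounds giving at least 50% inhibition in the cell-based MKP-3 phosphatase rescue imaging test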;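 as to inhibition: phospho-Erk level distribution per well compared with pooled transfected vehicle control wells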). The following applies: HeLa MKP-3 transfected, phospho-Erk imaging KS statistic, at 10 µM, cells stimulated with TPA for 15 min.
Experiment [4] deals with Dual specificity protein phosphatase 6 (Homo sapiens) (UniProt Q16828). The description is as above. The following applies: HeLa MKP-3 transfected, phospho-Erk imaging KS statistic; at 10 µM; stronger effect = higher value; cells stimulated with TPA for 15 min.
Sequence of Dual specificity protein phosphatase 6 (Homo sapiens) (Q16828 whole entry, looked up): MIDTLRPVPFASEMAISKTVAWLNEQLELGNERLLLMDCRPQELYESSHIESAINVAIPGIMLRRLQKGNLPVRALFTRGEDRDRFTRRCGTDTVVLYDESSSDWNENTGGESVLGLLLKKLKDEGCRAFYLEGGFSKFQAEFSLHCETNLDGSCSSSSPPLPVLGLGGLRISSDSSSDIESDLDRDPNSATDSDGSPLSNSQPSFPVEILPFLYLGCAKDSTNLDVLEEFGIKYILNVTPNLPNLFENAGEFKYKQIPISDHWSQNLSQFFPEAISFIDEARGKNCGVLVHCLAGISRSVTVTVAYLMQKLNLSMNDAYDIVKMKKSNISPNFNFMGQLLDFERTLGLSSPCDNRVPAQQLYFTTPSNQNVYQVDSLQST
Experiment [5] addresses Voltage-gated potassium channel subunit beta-2 (Rattus norvegicus) (UniProt P62483). In words: inhibitors of rat Kvbeta2 reductase activity – biochemical, NADPH fluorescence, primary screen (AID 622;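 active = fluorescence slope higher than the sample average by over 3 SD, cut at about -0.22 in these data, passing the limit was not always enough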;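 also: slope of raw intensity against log time taken from 70 to 1610 s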). The following applies: recombinant KvBeta, 4-cyanobenzaldehyde reduction, at 10 µM, stronger effect = higher value.
The target is the same in experiment [6]. In words: enhancers of rat Kvbeta2 NADPH turnover – biochemical, NADPH fluorescence, primary screen (AID 623;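 active = NADPH fluorescence slope more negative than the mean of all samples by about 3 SD, 99.7% confidence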;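 also: fluorescence intensity change per second fitted from 20 to 320 s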). As to conditions: Recombinant KvBeta, NADPH fluorescence decrease slope, 10 min; at 10 µM; stronger effect = lower value.
The target of experiment [7] is Alpha-2C adrenergic receptor (Homo sapiens) (UniProt P18825). In words: compounds altering alpha2C-coupled GIRK flux – cell-based, HEK293 alpha2C/GIRK1/2, thallium flux, primary screen (AID 624;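 active = fluorescence slope after compound addition differing from the mean of all screened samples at 99.7% confidence, in either direction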;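 also: slope of fluorescence ratio to pre-addition baseline per second over 15 to 24 s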). As to conditions: thallium flux BTC fluorescence, at 10 µM, actives lie on both sides.
Sequence of Alpha-2C adrenergic receptor (Homo sapiens) (P18825 whole entry, looked up): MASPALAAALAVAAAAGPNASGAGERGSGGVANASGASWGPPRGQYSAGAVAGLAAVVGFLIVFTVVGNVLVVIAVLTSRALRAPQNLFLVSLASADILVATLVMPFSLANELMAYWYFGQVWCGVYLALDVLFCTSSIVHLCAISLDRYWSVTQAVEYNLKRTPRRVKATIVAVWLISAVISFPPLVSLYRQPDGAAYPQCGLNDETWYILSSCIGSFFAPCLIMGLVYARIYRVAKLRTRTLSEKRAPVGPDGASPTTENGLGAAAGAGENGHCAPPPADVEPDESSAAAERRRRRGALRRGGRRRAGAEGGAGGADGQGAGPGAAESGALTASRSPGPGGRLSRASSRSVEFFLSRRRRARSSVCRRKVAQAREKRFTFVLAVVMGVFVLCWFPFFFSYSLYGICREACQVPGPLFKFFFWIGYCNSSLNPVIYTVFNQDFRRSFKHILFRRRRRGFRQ
Experiment [8] is described as follows: inhibitors of larval lipid processing in zebrafish, primary screen, whole organism, PED6 fluorescence, gall bladder and intestine (AID 686;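 active = a full or partial loss of lipid-probe fluorescence in the fish gall bladder, intestine or both, judged by eye; inactive = no fluorescence loss, or compound toxic to the fish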;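 also: signal comes from phospholipase A2 cleavage of quenched PED6 carried via bile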). As to conditions: Zebrafish larvae PED6 lipid processing, fluorescence scoring; screened at 20 µM (by protocol). Put shortly: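 Doses: 20 µM single dose. Test system: live zebrafish larvae aged 5-7 days, whole organism. Quantity: five larvae per well. Measured by: By-eye fluorescence microscopy. Reagent: ingested quenched lipid PED6 at 100 nM. Read-out: visual per-well fluorescence inhibition score. Times: overnight exposure of larvae to compound plus PED6.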

Experiment [9] can be described thus: loss of swimming-algae plug formation – whole organism, Chlamydomonas reinhardtii, WT vs cilia-less mutant, absorbance, 96-well, primary screen (AID 463189;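 active = inhibition at or above 50% relative to wild type and mutant plate controls; inactive = inhibition below 50%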;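 also: 0% = wild type cc124 cells in DMSO and 100% = ciliumless bld1 mutant cells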). As to conditions: Chlamydomonas reinhardtii gravitaxis, OD600 absorbance, 2 days; at 10 µM; stronger effect = higher value.
The mark [10] stands for this setting: measured here: cell density z-score.
Setting [11] is: measured here: nuclear c-Myc green intensity z-score.
The mark [12] stands for this setting: measured here: nuclear pErk red intensity z-score, stronger effect = higher value.

Sequence of Voltage-gated potassium channel subunit beta-2 (Rattus norvegicus) (P62483 whole entry, looked up): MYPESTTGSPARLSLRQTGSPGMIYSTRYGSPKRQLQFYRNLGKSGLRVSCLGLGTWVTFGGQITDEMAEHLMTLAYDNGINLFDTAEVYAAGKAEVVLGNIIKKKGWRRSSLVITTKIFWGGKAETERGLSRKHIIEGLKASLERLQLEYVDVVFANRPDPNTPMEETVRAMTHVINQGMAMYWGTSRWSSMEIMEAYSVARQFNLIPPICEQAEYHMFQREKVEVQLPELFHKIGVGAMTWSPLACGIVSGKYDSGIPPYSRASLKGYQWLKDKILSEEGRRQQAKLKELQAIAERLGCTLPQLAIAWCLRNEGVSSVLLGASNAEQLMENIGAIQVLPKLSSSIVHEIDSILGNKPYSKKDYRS

Take `CCOC(=O)CNS(=O)(=O)c1cc(-c2nn(C)c(=O)c3ccccc23)ccc1C`: the cell count in experiment [1] was 560. Also, the inhibition (as a rule, the change of the read-out against control, counted positive when it falls) was -1.9% (inactive) in experiment [1], 45.7% (inactive) in [2], 8.76% (inactive) in [4] and -1.44% (inactive) in experiment [9]. For the same compound, in experiment [2], the nuclei count stood at 144%. Besides, the z-score in experiment [3] (setting [10]) is 1.99; in experiment [3] (setting [11]), -1.09; in experiment [3] (setting [12]), -0.809. For the same compound, the fluorescence slope in [5] was -0.385 (inactive). Besides, in experiment [6], the NADPH fluorescence slope was -1.9e-05 (inactive). In addition, in [7], the slope was 0.00449 (inactive). Further, in [8], the compound was classed as inactive.

On to `CCCOC(=O)CSC1=C(C#N)C(c2ccccc2OC)C(C#N)C(=O)N1` (stereo unspecified), for which, in experiment [1], the cell count was found to be 496. For the same compound, the inhibition in experiment [1] was -3.9% (inactive); in [2], -60% (inactive); in [4], -2.07% (inactive); in experiment [9] it was -12.6% (inactive). In experiment [2], the nuclei count was found to be 136%. In addition, the z-score in experiment [3] (setting [10]) was -0.969; in experiment [3] (setting [11]), 0.676; in experiment [3] (setting [12]) it was 0.273. Also, the fluorescence slope in experiment [5] was -0.5 (inactive). In addition, in experiment [6], the NADPH fluorescence slope is -7.4e-05 (inactive). In experiment [7], the slope was 0.00543 (inactive). Further, in experiment [8], the result was inactive.

Take `COC(=O)c1c(C)noc1-c1cc(C)on1`: the cell count in experiment [1] was determined as 514. Moreover, the inhibition in [1] is 5.6% (inactive); in experiment [2] it was 63.3% (inactive); in [4] it was 3.56% (inactive); in [9] it was -9.07% (inactive). This compound also yielded a nuclei count in [2] of 177%. Also, the z-score was -1.72 in [3] (setting [10]), 0.497 in experiment [3] (setting [11]) and 0.322 in [3] (setting [12]). Moreover, in experiment [5], the fluorescence slope is -0.533 (inactive). The NADPH fluorescence slope in experiment [6] was -4e-05 (inactive). Moreover, in experiment [7], the slope was 0.00511 (inactive). Also, the compound was classed as inactive in experiment [8].

As to `Cc1ccc(-c2nn3c(-c4cccc(Cl)c4)nnc3s2)cc1`, in [1], the cell count came out at 482. Besides, the inhibition is -6.6% (inactive) in experiment [1], -115% (inactive) in [2], -7.86% (inactive) in experiment [4] and 26.8% (inactive) in experiment [9]. This compound also had a nuclei count in experiment [2] of 128%. The z-score is -1.6 in experiment [3] (setting [10]), -0.179 in experiment [3] (setting [11]) and 1.45 in [3] (setting [12]). Also, in experiment [5], the fluorescence slope was -0.434 (inactive). Besides, in experiment [6], the NADPH fluorescence slope is 7.3e-06 (inactive). Moreover, the slope in [7] is 0.00635 (inactive). In [8], the compound was called inactive.

`Clc1ccccc1CSc1nnc(-c2ccco2)c(-c2ccco2)n1`: the cell count in [1] stood at 554. The inhibition in experiment [1] is -6.9% (inactive); in experiment [2] it was -21.1% (inactive); in experiment [4], -10.5% (inactive); in [9], 19.9% (inactive). In [2], the nuclei count worked out at 157%. Also, the z-score in experiment [3] (setting [10]) is -1.8; in [3] (setting [11]), 0.808; in experiment [3] (setting [12]), 0.169. For the same compound, the fluorescence slope in experiment [5] was -0.407 (inactive). The NADPH fluorescence slope in experiment [6] was -1.8e-05 (inactive). Besides, the slope in experiment [7] is 0.00446 (inactive). Moreover, the result in experiment [8] was inactive.

On to `CC(C)Cc1[nH]c(=O)c(C#N)c2c1CCCC2`, for which the cell count in [1] amounted to 623. In addition, the inhibition is 1.3% (inactive) in experiment [1], 2.8% (inactive) in experiment [2], 5.65% (inactive) in experiment [4] and 16.6% (inactive) in experiment [9]. Further, the nuclei count in experiment [2] stood at 155%. Further, the results for the z-score in experiment [3] (setting [10]), in experiment [3] (setting [11]) and in experiment [3] (setting [12]) were -1.11, 0.566 and 0.412, respectively. Moreover, the fluorescence slope in experiment [5] was -0.318 (inactive). Further, the NADPH fluorescence slope in experiment [6] is -9.4e-06 (inactive). Further, the slope in experiment [7] is 0.00948 (inactive). Further, the result in experiment [8] was inactive.

As to `CSc1nc(C)cc(OCCNS(=O)(=O)c2cc(C)ccc2C)n1`, the cell count in experiment [1] came out at 384. The inhibition in experiment [1] was -16% (inactive); in [2], -21.6% (inactive); in experiment [4], 12.3% (inactive); in experiment [9], 117% (active). The compound further gave a nuclei count in experiment [2] of 141%. Moreover, the z-score is 0.846 in [3] (setting [10]), -0.567 in experiment [3] (setting [11]) and -1.02 in experiment [3] (setting [12]). In addition, the fluorescence slope in experiment [5] was -0.414 (inactive). Moreover, the NADPH fluorescence slope in [6] was -8.3e-05 (inactive). Further, the slope in experiment [7] is 0.00593 (inactive). Besides, in experiment [8], the call was inactive.
